Results from different studies.
Each line is one published result; the experiments were not run side by side.
Target: Casein kinase I isoform epsilon (CSNK1E, Homo sapiens, UniProt P49674)

Structure (SMILES)	effect on	technique	concentration	remaining binding [%]
COc1cnc(Nc2cccc(S(N)(=O)=O)c2)nc1N1CCN(c2ccccc2)C(=O)C1	binding	competition with immobilised ligand	1 µM	100
Cc1c(NC(=O)c2cc(C(N)=O)nc3cc(F)ccc23)c(C(F)(F)F)nn1Cc1ccc(C(C)(C)C)cc1	cell-free assay	competition with immobilised ligand	1 µM	91
COc1cnc(Nc2cccc(S(N)(=O)=O)c2)nc1N1CCN(c2ccccc2)CC1	binding	competition with immobilised ligand	1 µM	100
C[C@H]1CCN(c2nccc(-c3cnn4ncccc34)n2)C1	binding	–	1 µM	49
C[C@@H]1CN(c2cc(-c3n[nH]c4ccc(OC5(C)CC5)cc34)ncn2)C[C@H](C)O1	cell-free assay	competition with immobilised ligand	0.1 µM	100
CN(C)c1ncc(F)c(-c2cnn3ncccc23)n1	binding	–	1 µM	100
CN(c1ccnc(CNc2nc(Nc3ccc4c(c3)CC(=O)N4)ncc2C(F)(F)F)n1)S(C)(=O)=O	cell-free assay	competition with immobilised ligand	1 µM	100
O=C(NCCCN1CCOCC1)c1ccc(Nc2nccc(-c3cc4ccccc4s3)n2)cc1	binding	competition with immobilised ligand	1 µM	100
N[C@@H]1CCN(c2nccc(-c3cnn4ncccc34)n2)C1	binding	–	1 µM	31
FC(F)(F)Oc1cccc(-c2cnc3ccc(-c4ccncc4)nn23)c1	cell-free assay	competition with immobilised ligand	5 µM	12
CN(C)c1nccc(-c2cnc3ncccn23)n1	binding	–	1 µM	65
CCN1CCN(Cc2ccc(C(=O)Nc3ccc(C)c(Oc4ccc5c(c4)CC(=O)N5)c3)cc2C(F)(F)F)CC1	binding	competition with immobilised ligand	1 µM	100
COc1ccnn2ncc(-c3ccnc(N(C)C)n3)c12	binding	–	1 µM	75
O=C(NCc1ncc(C(F)(F)F)cc1Cl)c1ccc2c(c1)C1(CCS(=O)(=O)CC1)[C@H](C1CC1)N2S(=O)(=O)c1ccc(F)cc1	cell-free assay	competition with immobilised ligand	1 µM	100
CN(c1nccc(-c2cnn3ncccc23)n1)C1CC1	binding	–	1 µM	100
O=C(NCCCN1CCOCC1)c1ccc(Nc2ncc(Cl)c(-c3ccc(Cl)s3)n2)cc1	binding	competition with immobilised ligand	1 µM	100
CC(=O)C1=C(C)N(c2cccc(C(F)(F)F)c2)C(=O)N[C@@H]1c1ccc(C#N)nc1	cell-free assay	competition with immobilised ligand	1 µM	100
F[C@@H]1CCN(c2nccc(-c3cnn4ncccc34)n2)C1	binding	–	1 µM	85
Cc1cc(NC(=O)c2cccc(S(F)(F)(F)(F)F)c2)cc(-n2ccn3nc(-c4cccnc4)cc23)c1	cell-free assay	competition with immobilised ligand	1 µM	75.7
O=C(c1ccc(Nc2nccc(-c3cc4ccccc4s3)n2)cc1)N1CCC(N2CCCC2)CC1	binding	competition with immobilised ligand	1 µM	100
O=C(Nc1c[nH]nc1C(=O)NC1CCNCC1)c1cc(F)cc(F)c1	binding	competition with immobilised ligand	1 µM	73
O=C1NC(c2ccccn2)Sc2ccccc21 (stereo not shown)	cell-free assay	competition with immobilised ligand	1 µM	98
